Results from ChEMBL document CHEMBL1122273, “5-sulfamoylorthanilic acids, a sulfonamide series with salidiuretic activity” (J Med Chem, 1983).
The source made the active and inactive calls. No cut-off for these calls is given here.

Tests used:
Rattus norvegicus [1] = species on record: Rattus norvegicus; assay: Saluretic activity in the rat measured as concentration of chloride in urine; type: functional
In short: (§1)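 Rats deprived of food 24 h, water ad libitum, dosed 50 mg/kg by stomach tube as suspension in 2% starch, no extra water load. Groups of three in diuresis funnels; urine over first 5 h collected. Na⁺ and K⁺ by flame photometry, Cl⁻ argentometrically; expressed as mequiv/kg.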

Rattus norvegicus [2] = species on record: Rattus norvegicus; assay: Saluretic activity in the rat measured as concentration of Na+ in urine; type: functional; in short: as §1
Canis familiaris [3] = assay: Salidiuretic activity on the basis of the 1.56 mg/Kg perorally dog assay; compound was found to be highly active; type: functional, organism-based; details: Canis lupus familiaris; Urine
Canis familiaris [4] = assay: Saluretic activity in the dog measured as concentration of Cl - in urinary excretion (2 animals/dose) at (dose 1.56 mg/Kg, perorally); type: functional, Canis lupus familiaris, Urine
In short: (§2)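 Male beagles trained to the procedures, food withdrawn 24 h before, tap water ad libitum. Bladder emptied by catheter, then 20 mL/kg tap water by stomach tube, plus 4 mL/kg orally at each hourly catheterization up to 8 h. The first 2 h of urine served as control. Compound given orally after the second catheterization. Urine from 1–6 h post-dose pooled; Na⁺ and K⁺ by flame photometry, Cl⁻ argentometrically, in mequiv/kg.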

Rattus norvegicus [5] = species on record: Rattus norvegicus; assay: Saluretic activity in the rat measured as concentration of K+ in urine; type: functional; in short: as §1
Canis familiaris [6] = assay: Saluretic activity in the dog measured as concentration of K+ in urinary excretion (2 animals/dose) at (dose 12.5 mg/Kg, perorally); type: functional, Canis lupus familiaris, Urine
In short: (§3)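 Male beagles trained to rest on a table and to accept stomach tube and catheter. Food withdrawn 24 h before, tap water ad libitum. Bladder emptied by catheter, then 20 mL/kg tap water by stomach tube. Catheterized hourly up to 8 h with 4 mL/kg water orally each time; first 2 h urine served as control. Oral dosing after second catheterization. Pooled 1–6 h urine; Na⁺/K⁺ by flame photometry, Cl⁻ argentometrically.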

Rattus norvegicus [7] = species on record: Rattus norvegicus; assay: Diuretic activity in the rats, determined by a modified Lipschitz test; type: functional, Urine
In short: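 Modified Lipschitz test: rats deprived of water 24 h, grouped in threes of similar weight in diuresis funnels. Oral dose of 50 mg/kg, suspended in 2% starch solution, by stomach tube.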

[8] = It is the ratio, measured as saluretic activity in the dog as concentration of Cl- in urinary excretion (dose 12.5 mg/Kg, perorally) to that of (Na++K+); type: functional, Urine
In short: (§4)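 Trained male beagles, fasted 24 h with tap water ad libitum. Bladder emptied by catheter, then 20 mL/kg tap water by stomach tube, with 4 mL/kg water at each hourly catheterization up to 8 h. The first 2 h of urine served as control. Oral dosing came after the second catheterization, and 1–6 h urine was pooled. Na⁺ and K⁺ were measured by flame photometry, Cl⁻ argentometrically, in mequiv/kg.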

Canis familiaris [9] = assay: Saluretic activity in the dog measured as concentration of Na+ in urinary excretion (2 animals/dose) at (dose 12.5 mg/Kg, perorally); type: functional, Canis lupus familiaris, Urine; in short: as §3
Canis familiaris [10] = assay: Diuretic activity in the dog (2 animals/dose) at (dose 1.56 mg/Kg), when administered perorally; type: functional, Canis lupus familiaris, Urine; in short: as §4
Canis familiaris [11] = assay: Diuretic activity in the dog (2 animals/dose) at (dose 12.5 mg/Kg), when administered perorally; type: functional, Canis lupus familiaris, Urine; in short: as §4
Canis familiaris [12] = assay: Saluretic activity in the dog measured as concentration of K+ in urinary excretion (2 animals/dose) at (dose 1.56 mg/Kg, perorally); type: functional, Canis lupus familiaris, Urine; in short: as §2
Canis familiaris [13] = assay: Saluretic activity in the dog measured as concentration of Na+ in urinary excretion (2 animals/dose) at (dose 1.56 mg/Kg, perorally); type: functional, Canis lupus familiaris, Urine; in short: as §3
[14] = It is the ratio, measured as saluretic activity in the dog as concentration of Na+ in urinary excretion (dose 1.56 mg/Kg, perorally) to that of K; type: functional, Urine; in short: as §4
Rattus norvegicus [15] = assay: Salidiuretic activity on the basis of the 50 mg/kg perorally rat assay; NA means inactive; details: Urine
[16] = It is the ratio, measured as saluretic activity in the dog as concentration of Na+ in urinary excretion (dose 12.5 mg/Kg, perorally) to that of K; type: functional, Urine; in short: as §4
[17] = It is the ratio, measured as saluretic activity in the dog as concentration of Cl- in urinary excretion (dose 1.56 mg/Kg, perorally) to that of (Na+)+(K+); type: functional, Urine; in short: as §4
Canis familiaris [18] = assay: Saluretic activity in the dog measured as concentration of Cl - in urinary excretion (2 animals/dose) at (dose 12.5 mg/Kg, perorally); type: functional, Canis lupus familiaris, Urine; in short: as §2
[19] = It is the ratio, measured as saluretic activity in the dog as concentration of Na+ in urinary excretion (dose 1.56 mg/Kg, po) to that of K; type: functional, Urine; in short: as §4
Canis familiaris [20] = assay: Saluretic activity in the dog measured as concentration of Na+ in urinary excretion (2 animals/dose) at (dose 1.56 mg/Kg, po); type: functional, Canis lupus familiaris, Urine; in short: as §3
Canis familiaris [21] = assay: Saluretic activity in the dog measured as concentration of K+ in urinary excretion (2 animals/dose) at (dose 1.56 mg/Kg, po); type: functional, Canis lupus familiaris, Urine; in short: as §3
Canis familiaris [22] = assay: Saluretic activity in the dog measured as concentration of Cl - in urinary excretion (2 animals/dose) at (dose 1.56 mg/Kg, po); type: functional, Canis lupus familiaris, Urine; in short: as §2
[23] = It is the ratio, measured as saluretic activity in the dog as concentration of Cl- in urinary excretion (dose mg/Kg, po) to that of (Na+)+(K+); type: functional, Urine; in short: as §4
Canis familiaris [24] = assay: Saluretic activity in the dog measured as concentration of K+ in urinary excretion (2 animals/dose) at (dose 12.5 mg/Kg, po); type: functional, Canis lupus familiaris, Urine; in short: as §3
[25] = It is the ratio, measured as saluretic activity in the dog as concentration of Na+ in urinary excretion(dose 1.56 mg/kg, p.o.) to that of K; type: functional, Urine; details: route oral; in short: as §4
Canis familiaris [26] = assay: Saluretic activity in the dog measured as concentration of Cl - in urinary excretion (2 animals/dose) at (dose 12.5 mg/Kg, po); type: functional, Canis lupus familiaris, Urine; in short: as §2
[27] = It is the ratio, measured as saluretic activity in the dog as concentration of Cl- in urinary excretion (dose 12.5 mg/Kg, po) to that of (Na++K+); type: functional, Urine; in short: as §4
Canis familiaris [28] = assay: Saluretic activity in the dog measured as concentration of Na+ in urinary excretion (2 animals/dose) at (dose 12.5 mg/Kg, po); type: functional, Canis lupus familiaris, Urine; in short: as §3
[29] = It is the ratio, measured as saluretic activity in the dog as concentration of Cl- in urinary excretion (dose 1.56 mg/Kg, po) to that of (Na+)+(K+); type: functional, Urine; in short: as §4
[30] = It is the ratio, measured as saluretic activity in the dog as concentration of Na+ in urinary excretion (dose 12.5 mg/Kg, po) to that of K; type: functional, Urine; in short: as §4
Canis familiaris [31] = assay: Sailuric activity in the dog measured as concentration of Na+ in urinary excretion (2 animals/dose) at (dose 1.56 mg/Kg, po); type: functional, Canis lupus familiaris, Urine; in short: as §2
[32] = It is the ratio, measured as saluretic activity in the dog as concentration of Na+ in urinary excretion (dose 1.56mg/Kg, po) to that of K; type: functional, Urine; in short: as §4
Canis familiaris [33] = assay: Sailuric activity in the dog measured as concentration of K+ in urinary excretion (2 animals/dose) at (dose 1.56 mg/Kg, po); type: functional, Canis lupus familiaris, Urine; in short: as §2
Canis familiaris [34] = assay: Sailuric activity in the dog measured as concentration of Cl - in urinary excretion (2 animals/dose) at (dose 1.56 mg/Kg, po); type: functional, Canis lupus familiaris, Urine; in short: as §2

Which Saluretic activity (Rattus norvegicus [1]) does the source give for `NS(=O)(=O)c1cc(S(=O)(=O)[O-])c(NCc2cccs2)cc1Oc1ccccc1.[K+]` here?
Its Saluretic activity is 0.6 m equiv 5hr-1 kg-1.

And the Saluretic activity (Rattus norvegicus [2])?
Its Saluretic activity is 0.8 m equiv 5hr-1 kg-1.

What about the Saldiuretic activity (Canis familiaris [3]) of the same compound?
Its Saldiuretic activity is “Active”.

And the Saldiuretic activity (Canis familiaris [4])?
The Saldiuretic activity was 4.45 m equiv 6hr-1 kg-1.

And the Saluretic activity (Rattus norvegicus [5])?
The Saluretic activity was 0.4 m equiv 5hr-1 kg-1.

And the Saldiuretic activity (Canis familiaris [6])?
Its Saldiuretic activity is 1.47 m equiv 6hr-1 kg-1.

And the Diuretic activity (Rattus norvegicus [7])?
Its Diuretic activity is 0.8 mL/kg.

What about the Ratio [8] of the same compound?
Its Ratio is 0.95.

What about the Saluretic activity (Canis familiaris [9]) of the same compound?
The Saluretic activity was 6.89 m equiv 6hr-1 kg-1.

What about the Diuretic activity (Canis familiaris [10]) of the same compound?
Its Diuretic activity is 58 ml kg-1 6hr-1.

And the Diuretic activity (Canis familiaris [11])?
The Diuretic activity was 78 ml kg-1 6hr-1.

What about the Saluretic activity (Canis familiaris [12]) of the same compound?
The Saluretic activity was 1.03 m equiv 6hr-1 kg-1.

What about the Saluretic activity (Canis familiaris [13]) of the same compound?
Its Saluretic activity is 3.73 m equiv 6hr-1 kg-1.

And the Ratio [14]?
Its Ratio is 3.6.

What about the Diuretic activity (Rattus norvegicus [15]) of the same compound?
The Diuretic activity was “inactive”.

And the Ratio [16]?
The Ratio was 4.7.

What about the Ratio [17] of the same compound?
Its Ratio is 0.95.

And the Saldiuretic activity (Canis familiaris [18])?
Its Saldiuretic activity is 7.84 m equiv 6hr-1 kg-1.

Which Saluretic activity (Rattus norvegicus [1]) does the source give for `NS(=O)(=O)c1cc(S(=O)(=O)[O-])c(NCc2ccco2)cc1[S+]([O-])C1CCCCC1.[Na+]` (centres undefined) here?
Its Saluretic activity is 1.7 m equiv 5hr-1 kg-1.

What about the Saluretic activity (Rattus norvegicus [2]) of the same compound?
Its Saluretic activity is 1.3 m equiv 5hr-1 kg-1.

What about the Ratio [19] of the same compound?
Its Ratio is 1.8.

And the Saluretic activity (Canis familiaris [20])?
The Saluretic activity was 0.59 m equiv 6hr-1 kg-1.

And the Saluretic activity (Canis familiaris [21])?
Its Saluretic activity is 0.33 m equiv 6hr-1 kg-1.

And the Saldiuretic activity (Canis familiaris [22])?
The Saldiuretic activity was 1.27 m equiv 6hr-1 kg-1.

What about the Saluretic activity (Rattus norvegicus [5]) of the same compound?
Its Saluretic activity is 1.4 m equiv 5hr-1 kg-1.

And the Diuretic activity (Rattus norvegicus [7])?
Its Diuretic activity is 1.2 mL/kg.

What about the Ratio [23] of the same compound?
The Ratio was 1.4.

What about the Diuretic activity (Canis familiaris [10]) of the same compound?
The Diuretic activity was 48.4 ml kg-1 6hr-1.

What does the source list for `NS(=O)(=O)c1cc(S(=O)(=O)[O-])c(NCc2ccco2)cc1S(=O)(=O)c1ccccc1.[K+]`?
Saluretic activity (Canis familiaris [24]): 0.93 m equiv 6hr-1 kg-1; Saluretic activity (Rattus norvegicus [1]): 9.8 m equiv 5hr-1 kg-1; Saluretic activity (Rattus norvegicus [2]): 7.1 m equiv 5hr-1 kg-1; Ratio [25]: 2; Saluretic activity (Canis familiaris [20]): 0.49 m equiv 6hr-1 kg-1; Saluretic activity (Canis familiaris [21]): 0.25 m equiv 6hr-1 kg-1; Saldiuretic activity (Canis familiaris [26]): 5.28 m equiv 6hr-1 kg-1; Saldiuretic activity (Canis familiaris [22]): 1.09 m equiv 6hr-1 kg-1; Saluretic activity (Rattus norvegicus [5]): 2.6 m equiv 5hr-1 kg-1; Ratio [27]: 1.1; Saluretic activity (Canis familiaris [28]): 4 m equiv 6hr-1 kg-1; Diuretic activity (Rattus norvegicus [7]): 3.6 mL/kg; Ratio [29]: 1.5; Diuretic activity (Canis familiaris [10]): 35.3 ml kg-1 6hr-1; Ratio [30]: 4.3; Diuretic activity (Canis familiaris [11]): 59.7 ml kg-1 6hr-1

With `NS(=O)(=O)c1cc(S(=O)(=O)[O-])c(NCc2ccco2)cc1S(=O)(=O)C1CCCC1.[Na+]` as the compound, how does the Saluretic activity (Rattus norvegicus [1]) read?
The Saluretic activity was 9.5 m equiv 5hr-1 kg-1.

What about the Saluretic activity (Rattus norvegicus [2]) of the same compound?
Its Saluretic activity is 8 m equiv 5hr-1 kg-1.

And the Saluretic activity (Canis familiaris [31])?
Its Saluretic activity is 4.24 m equiv 6hr-1 kg-1.

And the Saluretic activity (Rattus norvegicus [5])?
Its Saluretic activity is 2 m equiv 5hr-1 kg-1.

And the Diuretic activity (Rattus norvegicus [7])?
The Diuretic activity was 4.3 mL/kg.

And the Ratio [29]?
Its Ratio is 1.

And the Diuretic activity (Canis familiaris [10])?
Its Diuretic activity is 58 ml kg-1 6hr-1.

What about the Ratio [32] of the same compound?
The Ratio was 4.2.

And the Saldiuretic activity (Canis familiaris [33])?
Its Saldiuretic activity is 1.02 m equiv 6hr-1 kg-1.

And the Saldiuretic activity (Canis familiaris [34])?
The Saldiuretic activity was 5.26 m equiv 6hr-1 kg-1.
